Shown are actives, neighbours in structure and some others; about 2.8% of the full set was active somewhere.
Measles CPE: protection of cells from measles virus | Measles virus-infected cells, CPE protection, absorbance | protection (pct of control), % at 4 µM | hit rate 1.5% among 140,000; in the data active = protection mostly above about 24%, no sharp cut-off; inactive = mostly below about 26%
NPY-Y1 PAM-ag: potentiators or agonists of human neuropeptide Y receptor Y1 | AID 1304 | NPY-Y1 expressing cells, potentiator/agonist activation | activation, % at 3.6 µM | P25929 | hit rate 0.37% among 220,000; in the data active = activation above about 33%, passing the limit was not always enough;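 also: cells stimulated with NPY at EC10 then isoproterenol at EC100; 0% = low agonist plus stimulus and 100% = saturating agonist plus stimulus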
Target sequence (P25929 whole entry, looked up): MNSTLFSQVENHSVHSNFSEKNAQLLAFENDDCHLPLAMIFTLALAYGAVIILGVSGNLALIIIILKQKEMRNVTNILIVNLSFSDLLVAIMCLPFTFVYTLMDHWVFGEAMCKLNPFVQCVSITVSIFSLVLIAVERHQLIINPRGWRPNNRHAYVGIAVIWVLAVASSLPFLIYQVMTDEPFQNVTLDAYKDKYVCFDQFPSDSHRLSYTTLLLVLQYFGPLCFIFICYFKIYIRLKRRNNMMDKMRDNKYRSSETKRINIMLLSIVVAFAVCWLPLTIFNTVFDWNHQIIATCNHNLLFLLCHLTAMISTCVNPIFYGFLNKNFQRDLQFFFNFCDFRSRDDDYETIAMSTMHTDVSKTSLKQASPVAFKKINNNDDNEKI
NPY-Y1 antag: NPY-Y1 (human) receptor antagonism | hit rate 1% among 200,000 | HEK293-CNG Y1 cells, membrane potential fluorescence; NPY at EC95, then isoproterenol | AID 1040 | inhibition, % at 3.6 µM;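 active = inhibition above the campaign mean inhibition of all tested compounds plus 3 SD, cut at about 20% in these data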;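 also: 0% = DMSO wells given NPY plus isoproterenol and 100% = isoproterenol alone without NPY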
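Assay system: HEK293 Y1/CNG channel cell line; Doses: single compound dose of 3.6 µM, 0.4% DMSO; Timing: dye 3 h, compound 60 min room temperature, stimulation 45 min; Technique: Membrane-potential fluorescent dye readout; Measure: % inhibition of NPY effect.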
NPY2 pot ag: potentiators or agonists of human neuropeptide Y receptor Y2; hit rate 0.45% among 220,000; P49146; activation, % at 3.6 µM; cells expressing NPY-Y2, potentiator/agonist read-out; in the data active = activation above about 27%;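 also: cells stimulated with NPY near EC25 plus isoproterenol at EC100; 0% = vehicle plus submaximal agonist and 100% = vehicle plus saturating agonist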
Mdm2 ligase inh: inhibitors of human Mdm2 E3 ubiquitin ligase. Q00987. signal enhancement, % at 5 µM. cell-based MDM2 ubiquitination luciferase reporter, 2 h; 0 = plate control, 100 = twice control, blank-subtracted. hit rate 0.11% among 210,000;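 active = signal enhancement of 30% or more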;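 also: luminescence tracks abundance of the self-degrading MDM2-luciferase fusion protein; higher signal means inhibition of MDM2 E3 ligase activity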
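system = mammalian cells stably expressing self-ubiquitinating, self-degrading MDM2 E3–luciferase fusion | quantity = 2000 cells per well seeded | incubation = 4 h cell settling then 2 h compound exposure, 37 °C | signal = SteadyLite luminescence, 15 min reagent step | benchmarks = plate control and blank wells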
NPY Y2 blocker: NPY-Y2 (human) receptor antagonism. NPY-Y2 expressing cells, antagonist mode. inhibition, % at 2.7 µM. P49146. hit rate 0.99% among 140,000; in the data active = inhibition above about 17%;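 also: 0% = vehicle with agonist challenge and 100% = reference antagonist with challenge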
An asterisk follows results filed as active; nt = no result given.

SMILES	Measles CPE	NPY-Y1 PAM-ag	NPY-Y1 antag	NPY2 pot ag	Mdm2 ligase inh	NPY Y2 blocker
O=C(CCSc1ccc(Cl)cc1)c1cccs1	35*	14	5	14	-2	2
Cc1ccc(C(C)C)c(OCC(O)CN2CCOCC2)c1 (stereo unspecified)	22	89*	-13	76*	-14	1
Cc1c(/C=N/NC(=O)CNc2ccccc2)c2ccccn2c1C(=O)c1ccccc1	23*	-24	0	11	-10	1
CC(C)[C@H](Nc1ccc(C(F)(F)F)cc1[N+](=O)[O-])C(=O)O	nt	-16	nt	-12	4	nt
CC1(C)CC(CCC(=O)Nc2ccc(S(N)(=O)=O)cc2)C(=O)O1 (stereo unspecified)	5	-8	3	11	-4	1
COC(=O)CNC(=O)CN1C(=O)N(c2ccccc2)C(N(O)C(=O)Nc2ccccc2)C1(C)C (stereo unspecified)	6	-6	0	-15	-4	1
CCc1nc2sc(C#N)c(N)c2c2c1CCCC2	6	-76	49*	-20	13	57*
O=C(O)CC(NC(=O)OCc1ccccc1)c1ccccc1 (stereo unspecified)	20*	-23	17	-29	-7	6
O=C(CCn1cccc1)NCc1ccc(Cl)cc1	4	-6	-1	-14	-15	-3
Cc1nn(Cc2ccccc2Cl)c(C)c1C(=O)NCc1ccco1	4	-3	1	3	-6	0
CCOC(=O)Cc1csc(/C(=N/O)C(N)=O)n1	33*	-33	2	-8	-1	3
COc1cccc(N2C(C(C)=O)=NN(c3ccccc3)C2c2ccc(N3CCOCC3)cc2)c1 (stereo unspecified)	2	-2	0	9	-5	2
CCCCOc1ccc(Cc2n[nH]c(=S)n2N)cc1	40*	-2	5	-3	-3	4
CCOC(=O)N1CCC(NC(=O)C2CCN(c3nc(-c4ccc(OC)cc4)no3)CC2)CC1	44*	-1	-1	-5	-13	0
Cc1cccc2sc(N(CCCN(C)C)C(=O)COc3ccc(Cl)cc3)nc12	nt	-41	4	-15	-7	nt
COc1cc(/C=N/N2C(=O)c3ccccc3NC2(C)c2cccc([N+](=O)[O-])c2)cc(Br)c1O (stereo unspecified)	10	-2	3	1	-20	17*
CN(C)S(=O)(=O)c1cccn1-c1ncc(C(F)(F)F)cc1Cl	43*	-16	1	-1	-14	-2
COc1ccc(OC)c(C(c2nnnn2C2CCCC2)N2CCc3ccccc3C2)c1 (stereo unspecified)	0	-17	21*	-5	-5	18*
CN(Cc1ccccc1)Cc1nc2c(c(=O)n(C)c(=O)n2C)n1Cc1ccccc1Cl	53*	-4	12	9	-39	2
CCOc1cc(/C=N/O)ccc1OCc1ccc(F)cc1	4	3	0	-7	-2	5
N#Cc1c(-c2ccccc2F)cc(C2CC2)nc1SCC(=O)c1cccs1	29	-13	0	-10	-13	3
O=C(COc1ccc(Cl)cc1)NCCSCc1cccc(Cl)c1	16	-31	11	-20	-14	17*
COc1cccc(N=c2oc3ccc(OC)cc3cc2-c2nc3ccccc3[nH]2)c1	47*	-30	4	-27	-4	3
O=C(c1cc(C2CC2)on1)N1CCN(C(c2ccccc2)c2ccccc2)CC1	2	-6	-2	5	-18	-2
N#CC(C#N)=C1CCc2ccccc2N1	59*	2	1	-1	-2	4
SMILES	Measles CPE	NPY-Y1 PAM-ag	NPY-Y1 antag	NPY2 pot ag	Mdm2 ligase inh	NPY Y2 blocker
O=C(CCc1nc2ccccc2c(=O)[nH]1)Nc1ccc(Cl)c(Cl)c1	31*	-40	1	-11	12	4
O=C(O)c1cccc2cccnc12	3	-3	2	-14	-15	5
COc1ccc2c(c1)O[C@H](c1ccc3c(c1)OCO3)[C@@H](O)C2=O	27*	-2	0	7	nt	-1
Cc1c(Br)c(C(F)(F)F)nn1CC(=O)NCc1ccccc1	7	-6	5	17	-5	8
CCc1ccc(C2CC(=O)N(c3cccc(F)c3)C3=C2C(=O)OC3)cc1 (stereo unspecified)	nt	-7	4	0	14	nt
CCc1cccc(NC(=O)c2cc(S(=O)(=O)N(C)C)ccc2N2CCCC2)c1	nt	-1	4	-3	-8	nt
Oc1cc2c(cc1O)C1c3ccc(O)c(O)c3OCC1(O)C2 (stereo unspecified)	nt	0	6	12	0	nt
O=c1c2ccccc2nc(SCc2ccncc2)n1CC1CCCO1 (stereo unspecified)	nt	-5	3	-8	1	nt
CC(C)(C)N(NC(=O)Nc1ccc(F)cc1)C(=O)c1ccccc1	14	-12	2	14	-22	3
Cn1c(C(=O)NCc2ccccc2)cc2oc3ccccc3c21	73*	7	4	-5	-1	6
Cc1[nH]c2ccccc2c1/C=N/NC(=O)c1cccc(S(=O)(=O)Nc2ccccc2Cl)c1	9	-11	-2	12	-13	0
COc1ccc(NC(=O)Cc2nc3ccccc3[nH]2)cc1	17	-49	13	-23	9	22*
Cc1c(Nc2nc(-c3ccccc3)cs2)c(=O)n(-c2ccccc2)n1C	3	59*	-1	78*	-18	1
COc1ccc(-c2cc(C(F)(F)F)n3ncc(C(=O)O)c3n2)cc1OC	9	-7	-3	21	-13	4
CCN1C(=O)C(CC(=O)Nc2ccc(Br)cc2)N(CCCc2ccccc2)C1=S (stereo unspecified)	4	24	-4	33	-23	-6
C=CCN=c1scc(-c2ccc3c(c2)NC(=O)CO3)n1/N=C(\C)c1ccccn1	nt	16	-6	34*	-21	nt
COc1ccc(N/C(=C(/C(Cl)=C(Cl)Cl)[N+](=O)[O-])n2nnc3ccccc32)cc1OC	52*	-12	-2	8	-11	2
O=C(NCCCO)C(=O)NCc1ccncc1	nt	-2	-2	3	5	nt
COc1ccc(C(C)(C)C)cc1NC(=O)c1cc(S(=O)(=O)N(C)C)ccc1N1CCCC1	6	0	25*	4	-19	22*
COc1ccccc1NS(=O)(=O)c1cc(NC(=O)Nc2ccccc2)ccc1N1CCCCC1	11	58*	-9	46*	-23	1
O=C(NCc1cccs1)C1CC(c2ccc(Cl)cc2)=NO1 (stereo unspecified)	nt	-13	0	-10	0	nt
Cc1cccc(N(CC(=O)NC2CCCCC2)C(=O)CCCC(=O)Nc2ccccn2)c1	33*	12	1	17	nt	2
COc1ccc2c(c1)O/C(=C\c1sccc1C)C2=O	9	-17	4	14	-6	0
O=c1c2cnn(-c3ccccc3)c2nc(-c2ccco2)n1-c1ccccc1	35*	-15	-5	-13	-11	5
